Data as given in ChEMBL document CHEMBL4680108, “Ancistrolikokine E, a 5,8'-Coupled Naphthylisoquinoline Alkaloid, Eliminates the Tolerance of Cancer Cells to Nutrition Starvation by Inhibition of the Akt/mTOR/Autophagy Signaling Pathway” (2018).

Tested on: PANC-1
Assay: Anti-austerity activity against nutrient-deprived human PANC-1 cells assessed as cell death incubated for 24 hrs by WST-8 assay
Format: functional
Outline: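 Human PANC-1 pancreatic cancer cells tested in parallel in nutrient-deprived medium (NDM) and in nutrient-rich DMEM. PC50 is the concentration that kills 50% of cells in NDM without toxicity in DMEM.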

**Q.** How did the PC50 turn out when `COc1cc(C[C@H]2C(=O)OC[C@@H]2Cc2ccc(OC)c(OC)c2)ccc1O` [ARCTIGENIN] was run?
**A.** 0.83 µM
